Reference: EPA's CvTdb concentration-time database

Key:
Rat [1] = experiment: concentration in plasma after dosing; details: dosed: Wyeth-14643, 1.0 mg/kg, oral, Male, Sprague-Dawley
Rat [2] = experiment: concentration in plasma after dosing; details: 5 min; dosed: Wyeth-14643; 2.0 mg/kg; iv; Male; Sprague-Dawley
Rat [3] = experiment: concentration in plasma after dosing; details: 4 h; dosed: Wyeth-14643; 5.0 mg/kg; oral; Male; Sprague-Dawley
Rat [4] = experiment: concentration in plasma after dosing; details: 2 h; dosed: Wyeth-14643; 1.0 mg/kg; oral; Male; Sprague-Dawley
Rat [5] = experiment: concentration in heart after dosing; details: 5 h; dosed: Bis 2-Chloroethoxy Methane; 20 mg/kg; iv; Female; F344
Rat [6] = experiment: concentration in heart after dosing; details: 4 h; dosed: Bis 2-Chloroethoxy Methane; 20 mg/kg; iv; Male; F344
Rat [7] = experiment: concentration in liver after dosing; details: 10 min; dosed: Bis 2-Chloroethoxy Methane; 20 mg/kg; iv; Female; F344
Rat [8] = experiment: concentration in thymus after dosing; details: 6 h; dosed: Bis 2-Chloroethoxy Methane; 20 mg/kg; iv; Male; F344
Rat [9] = experiment: concentration in thymus after dosing; details: 40 min; dosed: Bis 2-Chloroethoxy Methane; 20 mg/kg; iv; Female; F344
Rat [10] = experiment: concentration in liver after dosing; details: 40 min; dosed: Bis 2-Chloroethoxy Methane; 20 mg/kg; iv; Male; F344
Rat [11] = experiment: concentration in plasma after dosing; details: dosed: Fluorotelomer alcohol 8+2, 40 mg/kg, iv, Male, F344
Rat [12] = experiment: concentration in brain after dosing; details: 1 h; dosed: Fluorotelomer alcohol 8+2; 24 mg/kg; oral; Male; Harlan Sprague Dawley
Rat [13] = experiment: concentration in brain after dosing; details: 3 h; dosed: Fluorotelomer alcohol 8+2; 24 mg/kg; oral; Male; Harlan Sprague Dawley
Rat [14] = experiment: concentration in brain after dosing; details: 12 h; dosed: Fluorotelomer alcohol 8+2; 80 mg/kg; oral; Female; Harlan Sprague Dawley
Rat [15] = experiment: concentration in brain after dosing; details: 0.5 h; dosed: Fluorotelomer alcohol 8+2; 80 mg/kg; oral; Female; Harlan Sprague Dawley
Rat [16] = experiment: concentration in liver after dosing; details: 6 h; dosed: Fluorotelomer alcohol 8+2; 24 mg/kg; oral; Male; Harlan Sprague Dawley
Rat [17] = experiment: concentration in plasma after dosing; details: dosed: Fluorotelomer alcohol 8+2, 40 mg/kg, iv, Female, Harlan Sprague-Dawley
Rat [18] = experiment: concentration in brain after dosing; details: 0.5 h; dosed: Fluorotelomer alcohol 8+2; 80 mg/kg; oral; Female; Harlan Sprague Dawley; remark: listed apart in the source
Rat [19] = experiment: concentration in plasma after dosing; details: 2 h; dosed: Di-n-butyl phthalate; 100 mg/kg; oral; Male; Sprague-Dawley
Rat [20] = experiment: concentration in plasma after dosing; details: 10 min; dosed: Di-n-butyl phthalate; 20 mg/kg; iv; Male; Sprague-Dawley
Rat [21] = experiment: concentration in plasma after dosing; details: 1 h; dosed: Di-n-butyl phthalate; 50 mg/kg; oral; Male; Sprague-Dawley
Rat [22] = experiment: concentration in brain after dosing; details: 864 h; dosed: Perfluorodecanoic acid; 10 mg/kg; oral; Male; Harlan Sprague Dawley
Rat [23] = experiment: concentration in brain after dosing; details: 1848 h; dosed: Perfluorodecanoic acid; 10 mg/kg; oral; Female; Harlan Sprague Dawley
Rat [24] = experiment: concentration in plasma after dosing; details: dosed: Perfluorodecanoic acid, 2 mg/kg, iv, Male, F344
Rat [25] = experiment: concentration in plasma after dosing; details: 30 h; dosed: Primidone; 130 mg/kg; oral; Male; F344
Rat [26] = experiment: concentration in heart after dosing; details: 5.333 h; dosed: Thiodiglycolic Acid; 20 mg/kg; iv; Female; Harlan Sprague Dawley
Rat [27] = experiment: concentration in liver after dosing; details: 3 h; dosed: Thiodiglycolic Acid; 20 mg/kg; iv; Female; Harlan Sprague Dawley
Rat [28] = experiment: concentration in liver after dosing; details: 1 h; dosed: Thiodiglycolic Acid; 20 mg/kg; iv; Male; Harlan Sprague Dawley
Rat [29] = experiment: concentration in liver after dosing; details: 5.333 h; dosed: Thiodiglycolic Acid; 20 mg/kg; iv; Female; Harlan Sprague Dawley
Rat [30] = experiment: concentration in thymus after dosing; details: 5.333 h; dosed: Thiodiglycolic Acid; 20 mg/kg; iv; Female; Harlan Sprague Dawley
Rat [31] = experiment: concentration in liver after dosing; details: 3 h; dosed: Thiodiglycolic Acid; 20 mg/kg; iv; Male; Harlan Sprague Dawley
Rat [32] = experiment: concentration in plasma after dosing; details: dosed: dichloroacetic acid, 100 mg/kg, oral, Male, F344
human = details: dosed: trichloroethylene, 100 ppm, inhalation, duration: 4 hr, person
How it was run: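 Points were largely digitised from plot screenshots with WebPlotDigitizer or otherwise copied from tables, and they remain in the units each source reported. They come from published in vivo toxicokinetic studies and two structured collections. Sampling and analytical methods follow each source and were often not reported.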

Cc1cccc(Nc2cc(Cl)nc(SCC(=O)O)n2)c1C
Rat [1]
Details | concentration in plasma [ng/mL]
0.25 h | 341
4 h | 214

Details | concentration in plasma [ng/mL]
Rat [2] | 7290
Rat [3] | 1200
Rat [4] | 266

ClCCOCOCCCl [Bis 2-Chloroethoxy Methane]
Details | concentration in heart [ng/g] | concentration in liver [ng/g] | concentration in thymus [ng/g]
Rat [5] | 33 | – | –
Rat [6] | 83.9 | – | –
Rat [7] | – | 2550 | –
Rat [8] | – | – | 19.5
Rat [9] | – | – | 6590
Rat [10] | – | 4070 | –

OCCC(F)(F)C(F)(F)C(F)(F)C(F)(F)C(F)(F)C(F)(F)C(F)(F)C(F)(F)F [Fluorotelomer alcohol 8+2]
concentration in plasma [ng/mL]
Details | 0.25 h | 0.75 h | 6 h | 12 h
Rat [11] | 12700 | – | 153 | –
Rat [17] | – | 2220 | – | 28.7

Details | concentration in brain [ng/g] | concentration in liver [ng/g]
Rat [12] | 2020 | –
Rat [13] | 1490 | –
Rat [14] | 571 | –
Rat [15] | 2670 | –
Rat [16] | – | 1250
Rat [18] | 4390 | –

CCCCOC(=O)c1ccccc1C(=O)O [Mono-n-butyl phthalate]
Details | concentration in plasma [ng/mL]
Rat [19] | 1290
Rat [20] | 31200
Rat [21] | 3070

O=C(O)C(F)(F)C(F)(F)C(F)(F)C(F)(F)C(F)(F)C(F)(F)C(F)(F)C(F)(F)C(F)(F)F [Perfluorodecanoic acid]
Details | concentration in brain [ng/g]
Rat [22] | 917
Rat [23] | 752

Rat [24]
Details | concentration in plasma [ng/mL]
24 h | 5550
1848 h | 488

CCC1(c2ccccc2)C(=O)NC(=O)NC1=O [Phenobarbital]
Details | concentration in plasma [ng/mL]
Rat [25] | 1780

O=C(O)CSCC(=O)O [Thiodiglycolic Acid]
Details | concentration in heart [ng/g] | concentration in liver [ng/g] | concentration in thymus [ng/g]
Rat [26] | 321 | – | –
Rat [27] | – | 94200 | –
Rat [28] | – | 126000 | –
Rat [29] | – | 4800 | –
Rat [30] | – | – | 372
Rat [31] | – | 59900 | –

O=C(O)C(Cl)Cl [dichloroacetic acid]
Rat [32]
Details | concentration in plasma [ng/mL]
2 h | 41300
5 min | 7120

O=C(O)C(Cl)(Cl)Cl [trichloroacetic acid]
human
Details | amount in urine after dosing [mg]
1 h | 0.21
2 h | 0.25
4 h | 0.57
8 h | 2.37
12 h | 1.32
16 h | 0.93
24 h | 2.15
36 h | 4.32
48 h | 8.17
60 h | 7.79
72 h | 7.83
84 h | 6.95
96 h | 4.34
108 h | 4.56
120 h | 3.32
132 h | 3.23
144 h | 4
156 h | 2.44
168 h | 1.44
180 h | 2.55
